Results pooled from the literature.
MTNR1A: Melatonin receptor type 1A (MTNR1A, Homo sapiens, UniProt P48039)
Glucagon receptor: Glucagon receptor (Mus musculus, UniProt Q61606)

SMILES | target | assay | EC50
COc1ccc2[nH]cc(CCNC(C)=O)c2c1I | MTNR1A | cAMP, agonist, TR-FRET | 229 nM
COc1ccc(CSc2nnc(C3CC3)[nH]2)cc1 | MTNR1A | cAMP, agonist, luciferase | 2.96 nM
COCC(CNC(C)=O)c1cccc2ccc(OC)cc12 (stereo not drawn) | MTNR1A | cAMP, agonist, TR-FRET | 21.4 nM
Cc1cccnc1C(=O)Nc1ccc(N2C(=O)c3cccc(Cl)c3C2=O)c(Cl)c1 | Metabotropic glutamate receptor 1 (Grm1, Rattus norvegicus, UniProt P23385) | calcium signal, positive allosteric modulator | 367 nM
CC[C@H](C)[C@H](NC(=O)[C@H](CO)NC(=O)[C@H](Cc1ccc(O)cc1)NC(=O)[C@H](CC(=O)O)NC(=O)[C@H](CO)NC(=O)[C@@H](NC(=O)[C@H](Cc1ccccc1)NC(=O)[C@@H](NC(=O)CNC(=O)[C@H](CCC(=O)O)NC(=O)[C@H](C)NC(=O)[C@@H](N)Cc1ccc(O)cc1)[C@@H](C)O)[C@@H](C)CC)C(=O)N[C@@H](C)C(=O)N[C@@H](CCSC)C(=O)N[C@@H](CC(=O)O)C(=O)N[C@@H](CCCCN)C(=O)N[C@H](C(=O)N[C@@H](CCCNC(=N)N)C(=O)N[C@@H](CCC(N)=O)C(=O)N[C@@H](CCC(N)=O)C(=O)N[C@@H](CC(=O)O)C(=O)N[C@@H](Cc1ccccc1)C(=O)N[C@H](C(=O)N[C@@H](CC(N)=O)C(=O)N[C@@H](Cc1c[nH]c2ccccc12)C(=O)N[C@@H](CC(C)C)C(=O)N[C@@H](CC(C)C)C(=O)N[C@@H](C)C(=O)N[C@@H](CCC(N)=O)C(=O)N[C@@H](CCCNC(=N)N)C(=O)NCC(=O)N[C@@H](CCCCN)C(=O)N[C@@H](CCCCN)C(=O)N[C@@H](CO)C(=O)N[C@@H](CC(=O)O)C(=O)N[C@@H](Cc1c[nH]c2ccccc12)C(=O)N[C@@H](CCCCN)C(=O)N[C@@H](Cc1c[nH]cn1)C(=O)N[C@@H](CC(N)=O)C(=O)N[C@H](C(=O)N[C@H](C(=O)N[C@@H](CCC(N)=O)C(=O)O)[C@@H](C)O)[C@@H](C)CC)C(C)C)[C@@H](C)CC | Glucagon receptor | reporter gene, agonist, luciferase | > 1000 nM
COc1cccc(CN2CCOc3ccc(OC)cc32)c1 | MTNR1A | cAMP, agonist, luciferase | 6.11 nM
CC[C@H](C)[C@H](NC(=O)[C@H](Cc1ccccc1)NC(=O)[C@H](CCC(=O)O)NC(=O)[C@H](CCCCN)NC(=O)[C@H](C)NC(=O)[C@H](C)NC(=O)[C@H](CCC(N)=O)NC(=O)CNC(=O)[C@H](CCC(=O)O)NC(=O)[C@H](CC(C)C)NC(=O)[C@H](Cc1ccc(O)cc1)NC(=O)[C@H](CO)NC(=O)[C@H](CO)NC(=O)[C@@H](NC(=O)[C@H](CC(=O)O)NC(=O)[C@H](CO)NC(=O)[C@@H](NC(=O)[C@H](Cc1ccccc1)NC(=O)[C@@H](NC(=O)CNC(=O)[C@H](CCC(=O)O)NC(=O)[C@H](C)NC(=O)[C@@H](N)Cc1c[nH]cn1)[C@@H](C)O)[C@@H](C)O)C(C)C)C(=O)N[C@@H](C)C(=O)N[C@@H](Cc1c[nH]c2ccccc12)C(=O)N[C@@H](CC(C)C)C(=O)N[C@H](C(=O)N[C@@H](CCCCN)C(=O)NCC(=O)N[C@@H](CCCN=C(N)N)C(=O)NCC(=O)O)C(C)C | Glucagon receptor | reporter gene, agonist, luciferase | > 1000 nM
Clc1sccc1CNc1cccc(-c2nnc[nH]2)c1 | MTNR1A | cAMP, agonist, luciferase | 9300 nM
C#CCOCCOCCOCCOc1ccc2c3c1C1CCCC1N3CCNC2 (racemic) | 5-hydroxytryptamine receptor 2C (HTR2C, Homo sapiens, UniProt P28335) | calcium signal, agonist, fluorescence | 647 nM
